From PubChem
Hits are enriched below; roughly 5.9% of the tested compounds scored in any of these assays.
KDM4C inh – blocks human GASC-1 (KDM4C) demethylase activity. Q9H3R0. GST-KDM4C 2-372, H3K9me3 peptide, LANCE TR-FRET. inhibition, % at 12.5 µM. 96,000 tested, 0.15% active;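 active means mean replicate inhibition above about 25%, with at least 55% of replicates also reaching it, limit read from the data, passing the limit was not always enough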
Target sequence (Q9H3R0 2-372 limits assumed): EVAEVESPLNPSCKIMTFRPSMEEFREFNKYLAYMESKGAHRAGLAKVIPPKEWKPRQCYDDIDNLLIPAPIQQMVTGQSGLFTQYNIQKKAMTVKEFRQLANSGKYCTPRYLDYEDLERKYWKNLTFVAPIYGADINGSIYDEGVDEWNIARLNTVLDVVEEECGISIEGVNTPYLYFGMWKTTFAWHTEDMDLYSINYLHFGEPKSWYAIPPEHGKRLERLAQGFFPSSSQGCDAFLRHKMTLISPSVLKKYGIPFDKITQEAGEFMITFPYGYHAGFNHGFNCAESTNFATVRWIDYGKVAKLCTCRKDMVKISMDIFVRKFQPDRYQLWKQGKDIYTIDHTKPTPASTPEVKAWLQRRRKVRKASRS
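Test system – GST-tagged GASC-1 (JMJD2C) catalytic fragment, aa 2-372 · Medium – HEPES buffer, pH 7.5, plus ascorbate · Reagent – H3K9me3 peptide with Fe(II)/2OG · Compound – one test concentration per compound · Timing – 30 min reaction, 60 min detection, RT · Technique – TR-FRET with Eu antibody and ULight streptavidin, EDTA stop · Read-out basis – inhibition from TR-FRET ratio decrease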
Tcruzi prolif – T. cruzi proliferation inhibition; T. cruzi beta-gal in NIH3T3, GalScreen luminescence, 90 h; inhibition, % at 8.34 µM; 77,000 tested, 5.9% active; AID 624255;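 active means mean inhibition above about 93%, with at least 55% of replicates each passing it, limit read from the data, passing the limit was not always enough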
Pf Dd2 growth – blocks growth of Plasmodium falciparum Dd2 parasites. P. falciparum Dd2 growth, SYBR Green, 72 h; active compounds read low. activity change, % at 10 µM. 94,000 tested, 2.3% active; in the data active means activity change below about -80%
IDH1 mut inh – blocks human IDH1 R132H reductase activity; diaphorase/resazurin fluorescence, 60 min; inhibition, % at 10 µM; 70,000 tested, 0.18% active; AID 624101; in the data active means inhibition above about 34%;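 further: 0% = DMSO and 100% = no enzyme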
Active calls of the source: *; ? = inconclusive; · = not tested or not shown; ! = not confirmed by another sample.

SMILES | KDM4C inh | Tcruzi prolif | Pf Dd2 growth | IDH1 mut inh
C[C@@H]1CN([C@H](C)CO)C(=O)c2cccc(NS(=O)(=O)c3ccccc3)c2O[C@H]1CN(C)Cc1ccc(C(=O)Nc2ccccc2N)cc1 | 0 | · | -78 | ·
C[C@H](CO)N1C[C@H](C)[C@H](CN(C)Cc2ccc(Oc3ccccc3)cc2)Oc2ccc(NC(=O)Cc3cn(C)c4ccccc34)cc2CC1=O | -1 | 36 | -83* | ·
O=C(C1CCC1)N1CCCCN2[C@@H](CO)[C@@H](c3ccc(C#CC4CCCC4)cc3)[C@@H]2C1 | · | 86 | -56 | ·
O=C(COc1ccc(Br)cc1)Nc1cccc(-c2nc3ccccc3o2)c1 | · | · | · | 0
C[C@H](CO)N1C[C@H](C)[C@H](CN(C)C(=O)Nc2ccc(C(F)(F)F)cc2)Oc2c(NC(=O)CCCCCC(=O)Nc3ccccc3N)cccc2C1=O | 0 | · | -89* | 0
Cc1ccc(NC(=O)CCN2C(=O)c3ccccc3S2(=O)=O)cc1Cl | · | · | · | 0
COc1ccc(NC(=O)CNS(=O)(=O)c2ccccc2)cc1OC | · | · | · | 0
C[C@@H]1CCCCO[C@@H](CN(C)Cc2ccc(C(F)(F)F)cc2)[C@H](C)CN([C@@H](C)CO)C(=O)c2cc(NC(=O)Nc3ccc(F)cc3)ccc2O1 | 0 | 94 | -54 | 2
O=C(CC1(O)C(=O)N(Cc2ccc(Cl)cc2)c2ccccc21)c1cc2ccccc2oc1=O (stereo not given) | · | · | · | 0
N#C[C@@H]1[C@H](c2ccccc2-c2cccc(F)c2)[C@H](CO)N1C(=O)C1CC1 | 0 | · | -83* | ·
C[C@H]1CN([C@@H](C)CO)C(=O)Cc2cc(NC(=O)CCCCCC(=O)Nc3ccccc3N)ccc2O[C@H]1CN(C)S(=O)(=O)c1ccc(Cl)cc1 | 0 | 59 | -94* | ·
O=C(O)c1ccc(Cl)c(S(=O)(=O)N2CCCC2C(=O)O)c1 (stereo not given) | · | · | · | 0
COc1ccc(S(=O)(=O)N(C)C[C@@H]2OCCCC[C@H](C)Oc3ccc(NC(=O)Cc4ccccc4)cc3C(=O)N([C@@H](C)CO)C[C@@H]2C)cc1 | -2 | 102 | -83* | 0
COCC(=O)N(C)C[C@H]1Oc2ncc(C#CC(C)(C)O)cc2C(=O)N([C@@H](C)CO)C[C@H]1C | 27* | -37 | 37 | 2
O=C(NO)c1cccc(C(=O)N/N=C/c2cccc(Br)c2)c1 | · | · | · | 0
COc1ccc(-c2ccc(C3[C@@H]4CN(Cc5cc(OC)cc(OC)c5)C[C@H]3N4)cc2)cc1 (stereo not given in full) | 1 | · | -88*! | ·
Cc1ccc(O)c(/C=N/NC(=O)CCCCCCC(=O)Nc2ccccc2O)c1 | · | · | · | 0
COc1ccc(S(=O)(=O)N(C)C[C@H]2OCCCC[C@@H](C)Oc3ccc(NS(=O)(=O)c4ccc(C)cc4)cc3C(=O)N([C@H](C)CO)C[C@@H]2C)cc1 | 0 | 7 | -18 | ·
COc1ccc(S(=O)(=O)N(C)C[C@H]2Oc3cc(C#CC4CCCC4)ccc3S(=O)(=O)N([C@@H](C)CO)C[C@@H]2C)cc1 | -3 | 40 | ? | ·
C[C@@H]1CN([C@H](C)CO)C(=O)c2c(c3ccccc3n2C)-c2ccccc2CO[C@@H]1CN(C)C(=O)[C@H](C)c1ccccc1 | 1 | · | -91* | ·
COc1ccc(CN2C[C@H](C)[C@@H](OC)CN(C)C(=O)c3ccc(NC(=O)c4nc5ccccc5s4)cc3OC[C@@H]2C)cc1 | -3 | 93 | -90* | 0
C[C@H]1CN([C@@H](C)CO)C(=O)c2cccc(NC(=O)Nc3ccc(F)cc3)c2O[C@@H]1CN(C)Cc1ccc(C(=O)Nc2ccccc2N)cc1 | 0 | · | -83* | 0
CO[C@@H]1CN(C)C(=O)c2ccc(NC(=O)Nc3c(C)noc3C)cc2OC[C@H](C)N(C)C[C@@H]1C | 51* | 25 | 17 | 0
O=C(CSc1nnc(-c2ccccc2O)n1-c1ccccc1)Nc1ccccc1Cl | · | · | · | 1
Cc1ccc(S(=O)(=O)Nc2cccc3c2O[C@H](CN(C)Cc2ccc(C(=O)Nc4ccccc4N)cc2)[C@@H](C)CN([C@@H](C)CO)C3=O)cc1 | 0 | · | -74 | 0
SMILES | KDM4C inh | Tcruzi prolif | Pf Dd2 growth | IDH1 mut inh
C[C@H](CO)N1C[C@H](C)[C@@H](CN(C)Cc2ccc(C(=O)O)cc2)Oc2c(NC(=O)Nc3ccccc3)cccc2C1=O | 1 | · | -3 | ·
C[C@H](CO)N1C[C@H](C)[C@@H](CN(C)C(=O)Nc2ccc3c(c2)OCO3)Oc2ccc(NC(=O)Nc3ccccc3)cc2CC1=O | 1 | -27 | -83* | 0
Cc1cc(C)c(NC(=O)CSc2nc(-c3ccccc3)cc(=O)[nH]2)c([N+](=O)[O-])c1 | · | · | · | 1
O=C(CSc1n[nH]c(-c2ccc(Cl)cc2Cl)n1)Nc1cccc2ccccc12 | · | · | · | 0
COc1ccc(NC(=O)Nc2cccc3c2O[C@H](CN(C)C(=O)Nc2cccc4ccccc24)[C@H](C)CN([C@@H](C)CO)C3=O)cc1 | -1 | 11 | -88* | 0
Cc1cccc(-c2ccc([C@@H]3[C@H](CO)N4CCCCN(Cc5cncnc5)C[C@@H]34)cc2)c1 | 0 | 86 | -27 | ·
C[C@H]1CN([C@@H](C)CO)C(=O)c2cccc(N(C)C)c2O[C@@H]1CN(C)C(=O)Nc1cccc2ccccc12 | 2 | 16 | 2 | 2
NC(=O)CSc1nc2ccccc2n1CC(=O)N1CCCCC1 | · | · | · | 0
C[C@@H]1CCCCO[C@H](CN(C)Cc2ccc(C(F)(F)F)cc2)[C@@H](C)CN([C@H](C)CO)C(=O)c2cc(NC(=O)CCCCCC(=O)Nc3ccccc3N)ccc2O1 | 1 | · | -93* | ·
O=C(CSc1nnc(-c2cccc(Cl)c2)n1-c1ccccc1)Nc1ccc(F)c(F)c1 | · | · | · | 0
N#Cc1ccc(-c2ccc3c(c2)[C@@H]2[C@@H](CCN2C(=O)C2CCC2)[C@@H](CO)N3)cc1 | -5 | · | -84* | ·
COc1ccc(NC(=O)CN(c2ccc(OC)c(Cl)c2)S(C)(=O)=O)cc1Cl | · | · | · | 0
C[C@H]1CCCCO[C@H](CN(C)CC2CCCCC2)[C@@H](C)CN([C@@H](C)CO)C(=O)c2cc(NC(=O)Nc3cccc4ccccc34)ccc2O1 | -4 | 121 | -85* | ·
COC(=O)[C@@H]1[C@@H](CO)[C@@H]2Cn3c(ccc(C4=CCCCC4)c3=O)[C@@H]2N1CCC(F)(F)F | 4 | 18 | · | ·
COc1cc(C2NC(=S)NC(C)=C2C(=O)Nc2ccccc2C)c(Br)cc1OCC(=O)O (stereo not given) | · | · | · | 1
Cc1ccc(S(=O)(=O)N2C(=O)CCC2C(=O)Nc2ccccc2-c2ccccc2)cc1 (stereo not given) | · | · | · | -1
COc1ccc2c3c(n(C)c2c1)[C@H](CO)N(C(=O)Nc1ccc(F)cc1)CC31CCN(Cc2ccccc2F)CC1 | 0 | · | -76 | ·
CC(C)=CCC[C@H](C)C/C=N/NC(=O)CCCCCC(=O)O | · | · | · | 2
C[C@@H]1CN([C@@H](C)CO)C(=O)Cc2cc(NC(=O)Nc3ccccc3)ccc2O[C@H]1CN(C)Cc1ccc2c(c1)OCO2 | 4 | 3 | -88* | 0
COc1ccc(NC(=O)Nc2ccc3c(c2)C(=O)N([C@H](C)CO)C[C@@H](C)[C@@H](CN(C)S(=O)(=O)c2ccc(F)cc2)OCCCC[C@@H](C)O3)cc1 | -1 | 96 | -81* | 0
CCCN(C)C[C@@H]1Oc2cc(C#Cc3cccnc3)ccc2S(=O)(=O)N([C@@H](C)CO)C[C@H]1C | -2 | 61 | -89* | 2
C[C@H](CO)N1C[C@H](C)[C@@H](CN(C)C(=O)[C@H](C)c2ccccc2)OCc2ccccc2-c2c(n(C)c3ccccc23)C1=O | -2 | · | -94* | ·
